ChEMBL document CHEMBL1142492 (J Med Chem, 2008)

What was measured:
[1] = target: Aurora kinase A (Homo sapiens) (UniProt O14965); test: Inhibition of AURKA at 3 uM
Rattus norvegicus = species on record: Rattus norvegicus; settings: 3 uM
[2] = target: Proto-oncogene tyrosine-protein kinase Src (Homo sapiens) (UniProt P12931); test: Inhibition of SRC at 3 uM
[3] = target: Gamma-aminobutyric acid receptor subunit alpha-1 (Rattus norvegicus) (UniProt P62813); test: Displacement of muscimol from rat GABAA1 receptor at 3 uM
In short: (§1)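 Counter-screen binding/enzyme panel at single 3 μM, n=2; results as percent inhibition. Species per target as listed (rat NMDA, GABAA sites; human receptors, transporters; rabbit ACE).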

[4] = tested on: Proto-oncogene tyrosine-protein kinase receptor Ret (Homo sapiens), P07949 [V804M]; test: Inhibition of RET V804M mutant at 3 uM
[5] = target: Platelet-activating factor receptor (Homo sapiens) (UniProt P25105); test: Inhibition of human PAF at 3 uM
[6] = target: Serine/threonine-protein kinase LATS2 (Homo sapiens) (UniProt Q9NRM7); test: Inhibition of LATS2 at 3 uM
[7] = tested on: Mast/stem cell growth factor receptor Kit (Homo sapiens), P10721 [D816V]; test: Inhibition of KIT D816V mutant at 3 uM
[8] = target: Mitogen-activated protein kinase 8 (Homo sapiens) (UniProt P45983); test: Inhibition of JNK1 at 3 uM
[9] = target: Mu-type opioid receptor (Homo sapiens) (UniProt P35372); test: Inhibition of human mu opioid receptor at 3 uM; in short: as §1
Sequence of Mu-type opioid receptor (Homo sapiens) (P35372 whole entry): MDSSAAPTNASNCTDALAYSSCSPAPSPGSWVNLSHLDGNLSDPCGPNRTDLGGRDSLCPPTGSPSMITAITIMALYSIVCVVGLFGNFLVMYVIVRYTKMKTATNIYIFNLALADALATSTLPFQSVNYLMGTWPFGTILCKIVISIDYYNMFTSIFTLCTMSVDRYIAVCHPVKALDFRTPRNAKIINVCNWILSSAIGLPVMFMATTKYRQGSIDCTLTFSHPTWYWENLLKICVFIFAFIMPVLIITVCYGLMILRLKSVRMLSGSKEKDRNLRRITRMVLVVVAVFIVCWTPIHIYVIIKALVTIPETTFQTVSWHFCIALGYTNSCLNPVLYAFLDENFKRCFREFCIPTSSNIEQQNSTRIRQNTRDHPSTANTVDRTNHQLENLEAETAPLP

[10] = target: SRSF protein kinase 2 (Homo sapiens) (UniProt P78362); test: Inhibition of SRPK2 at 3 uM
hERG (KCNH2) = hERG (KCNH2) (Homo sapiens, UniProt Q12809); test: Inhibition of human ERG at 3 uM; in short: as §1
[11] = target: Histamine H3 receptor (Homo sapiens) (UniProt Q9Y5N1); test: Inhibition of human histamine H3 receptor at 3 uM; in short: as §1
[12] = target: Cyclin-dependent kinase 3 (Homo sapiens) (UniProt Q00526); test: Inhibition of CDK3 at 3 uM
[13] = target: Sodium-dependent serotonin transporter (Homo sapiens) (UniProt P31645); test: Inhibition of human SERT at 3 uM
[14] = target: Membrane-associated tyrosine- and threonine-specific cdc2-inhibitory kinase (Homo sapiens) (UniProt Q99640); test: Inhibition of PKMYT1 at 3 uM
[15] = target: NT-3 growth factor receptor (Homo sapiens) (UniProt Q16288); test: Inhibition of TRKC at 3 uM
[16] = target: Mitogen-activated protein kinase kinase kinase kinase 1 (Homo sapiens) (UniProt Q92918); test: Inhibition of MAP4K1 at 3 uM
Sequence of Mitogen-activated protein kinase kinase kinase kinase 1 (Homo sapiens) (Q92918 whole entry, looked up): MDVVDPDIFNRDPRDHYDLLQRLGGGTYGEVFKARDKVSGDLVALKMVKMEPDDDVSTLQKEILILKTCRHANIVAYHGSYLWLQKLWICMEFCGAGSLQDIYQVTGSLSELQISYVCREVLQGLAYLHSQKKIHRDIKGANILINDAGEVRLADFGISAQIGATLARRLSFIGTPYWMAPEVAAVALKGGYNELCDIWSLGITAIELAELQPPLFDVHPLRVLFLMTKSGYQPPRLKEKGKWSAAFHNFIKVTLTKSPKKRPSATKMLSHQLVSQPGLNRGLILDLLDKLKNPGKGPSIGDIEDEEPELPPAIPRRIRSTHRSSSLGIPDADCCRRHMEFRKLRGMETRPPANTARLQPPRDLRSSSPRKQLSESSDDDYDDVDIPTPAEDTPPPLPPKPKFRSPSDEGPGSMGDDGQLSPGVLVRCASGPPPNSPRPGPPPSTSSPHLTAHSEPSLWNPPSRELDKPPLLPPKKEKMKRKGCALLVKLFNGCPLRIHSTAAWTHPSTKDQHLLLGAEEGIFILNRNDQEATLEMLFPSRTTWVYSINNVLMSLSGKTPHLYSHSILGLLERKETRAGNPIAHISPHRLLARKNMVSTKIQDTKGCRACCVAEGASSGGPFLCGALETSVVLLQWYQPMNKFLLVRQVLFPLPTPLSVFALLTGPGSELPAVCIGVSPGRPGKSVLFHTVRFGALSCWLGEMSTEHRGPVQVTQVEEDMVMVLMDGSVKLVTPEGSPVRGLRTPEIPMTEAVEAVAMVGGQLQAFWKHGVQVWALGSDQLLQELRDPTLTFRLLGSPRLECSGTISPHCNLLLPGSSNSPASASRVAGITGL

[17] = target: cAMP-dependent protein kinase catalytic subunit PRKX (Homo sapiens) (UniProt P51817); test: Inhibition of PRKX at 3 uM
[18] = target: Beta-1 adrenergic receptor (Homo sapiens) (UniProt P08588); test: Inhibition of human adrenergic beta-1 receptor at 3 uM; in short: as §1
[19] = target: Myotonin-protein kinase (Homo sapiens) (UniProt Q09013); test: Inhibition of DMPK at 3 uM
[20] = target: Serine/threonine-protein kinase pim-1 (Homo sapiens) (UniProt P11309); test: Inhibition of PIM1 at 3 uM
[21] = target: Mitogen-activated protein kinase kinase kinase kinase 5 (Homo sapiens) (UniProt Q9Y4K4); test: Inhibition of MAP4K5 at 3 uM
[22] = target: Cyclin-dependent kinase 11A (Homo sapiens) (UniProt Q9UQ88); test: Inhibition of CDC2L2 at 3 uM
[23] = target: TRAF2 and NCK-interacting protein kinase (Homo sapiens) (UniProt Q9UKE5); test: Inhibition of TNIK at 3 uM
[24] = target: Serine/threonine-protein kinase DCLK3 (Homo sapiens) (UniProt Q9C098); test: Inhibition of DCAMKL3 at 3 uM
[25] = target: Protein kinase C theta type (Homo sapiens) (UniProt Q04759); test: Inhibition of PRKCQ at 3 uM
[26] = tested on: Epidermal growth factor receptor (Homo sapiens), P00533 [L858R]; test: Inhibition of EGFR L858R mutant at 3 uM; assay type: protein assay
In short: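 Single-concentration kinase panel scoring: each value is the percentage of enzyme activity remaining relative to a DMSO-only control. An activity statistically indistinct from DMSO control was scored "no hit".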

[27] = target: Tyrosine-protein kinase ABL1 (Homo sapiens) (UniProt P00519); test: Inhibition of ABL1 at 3 uM
Sequence of Tyrosine-protein kinase ABL1 (Homo sapiens) (P00519 whole entry): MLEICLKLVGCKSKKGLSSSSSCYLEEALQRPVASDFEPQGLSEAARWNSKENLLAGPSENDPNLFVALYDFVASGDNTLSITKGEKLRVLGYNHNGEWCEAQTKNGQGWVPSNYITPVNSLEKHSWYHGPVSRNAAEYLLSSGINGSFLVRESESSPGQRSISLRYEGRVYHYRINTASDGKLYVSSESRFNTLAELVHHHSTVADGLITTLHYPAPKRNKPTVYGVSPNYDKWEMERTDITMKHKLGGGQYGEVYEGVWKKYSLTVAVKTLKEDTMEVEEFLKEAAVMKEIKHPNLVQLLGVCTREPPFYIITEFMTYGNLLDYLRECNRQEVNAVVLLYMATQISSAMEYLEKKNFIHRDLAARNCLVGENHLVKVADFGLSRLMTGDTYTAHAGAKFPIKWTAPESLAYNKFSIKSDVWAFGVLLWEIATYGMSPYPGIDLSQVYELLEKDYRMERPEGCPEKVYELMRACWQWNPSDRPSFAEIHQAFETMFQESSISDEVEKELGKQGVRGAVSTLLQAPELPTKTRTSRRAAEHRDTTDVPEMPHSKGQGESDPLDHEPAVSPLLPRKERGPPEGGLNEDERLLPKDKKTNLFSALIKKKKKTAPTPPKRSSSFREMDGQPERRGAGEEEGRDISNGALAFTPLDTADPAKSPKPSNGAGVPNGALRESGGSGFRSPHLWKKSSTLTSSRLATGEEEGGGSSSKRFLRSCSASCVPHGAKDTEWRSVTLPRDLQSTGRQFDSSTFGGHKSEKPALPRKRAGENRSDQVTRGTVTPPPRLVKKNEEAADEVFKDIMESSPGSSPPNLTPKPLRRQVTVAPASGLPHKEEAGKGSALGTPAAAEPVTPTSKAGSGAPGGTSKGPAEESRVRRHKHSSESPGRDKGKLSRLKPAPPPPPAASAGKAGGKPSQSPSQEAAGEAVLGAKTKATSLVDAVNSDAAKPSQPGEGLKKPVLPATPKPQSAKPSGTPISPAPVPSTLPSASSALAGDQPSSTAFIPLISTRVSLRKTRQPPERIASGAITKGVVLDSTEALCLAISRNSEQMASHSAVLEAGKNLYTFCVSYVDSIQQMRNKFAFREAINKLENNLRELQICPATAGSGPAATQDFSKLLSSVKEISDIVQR

[28] = target: MAP/microtubule affinity-regulating kinase 3 (Homo sapiens) (UniProt P27448); test: Inhibition of MARK3 at 3 uM
[29] = target: Cyclin-dependent kinase 8 (Homo sapiens) (UniProt P49336); test: Inhibition of CDK8 at 3 uM
[30] = target: Phosphatidylinositol 4,5-bisphosphate 3-kinase catalytic subunit gamma isoform (Homo sapiens) (UniProt P48736); test: Inhibition of PIK3CG at 3 uM
[31] = target: D(4) dopamine receptor (Homo sapiens) (UniProt P21917); test: Inhibition of human dopamine D4 receptor at 3 uM; in short: as §1
[32] = target: Phosphatidylinositol 4-phosphate 3-kinase C2 domain-containing subunit beta (Homo sapiens) (UniProt O00750); test: Inhibition of PIK3C2B at 3 uM
Sequence of Phosphatidylinositol 4-phosphate 3-kinase C2 domain-containing subunit beta (Homo sapiens) (O00750 whole entry, the tested form may be a part): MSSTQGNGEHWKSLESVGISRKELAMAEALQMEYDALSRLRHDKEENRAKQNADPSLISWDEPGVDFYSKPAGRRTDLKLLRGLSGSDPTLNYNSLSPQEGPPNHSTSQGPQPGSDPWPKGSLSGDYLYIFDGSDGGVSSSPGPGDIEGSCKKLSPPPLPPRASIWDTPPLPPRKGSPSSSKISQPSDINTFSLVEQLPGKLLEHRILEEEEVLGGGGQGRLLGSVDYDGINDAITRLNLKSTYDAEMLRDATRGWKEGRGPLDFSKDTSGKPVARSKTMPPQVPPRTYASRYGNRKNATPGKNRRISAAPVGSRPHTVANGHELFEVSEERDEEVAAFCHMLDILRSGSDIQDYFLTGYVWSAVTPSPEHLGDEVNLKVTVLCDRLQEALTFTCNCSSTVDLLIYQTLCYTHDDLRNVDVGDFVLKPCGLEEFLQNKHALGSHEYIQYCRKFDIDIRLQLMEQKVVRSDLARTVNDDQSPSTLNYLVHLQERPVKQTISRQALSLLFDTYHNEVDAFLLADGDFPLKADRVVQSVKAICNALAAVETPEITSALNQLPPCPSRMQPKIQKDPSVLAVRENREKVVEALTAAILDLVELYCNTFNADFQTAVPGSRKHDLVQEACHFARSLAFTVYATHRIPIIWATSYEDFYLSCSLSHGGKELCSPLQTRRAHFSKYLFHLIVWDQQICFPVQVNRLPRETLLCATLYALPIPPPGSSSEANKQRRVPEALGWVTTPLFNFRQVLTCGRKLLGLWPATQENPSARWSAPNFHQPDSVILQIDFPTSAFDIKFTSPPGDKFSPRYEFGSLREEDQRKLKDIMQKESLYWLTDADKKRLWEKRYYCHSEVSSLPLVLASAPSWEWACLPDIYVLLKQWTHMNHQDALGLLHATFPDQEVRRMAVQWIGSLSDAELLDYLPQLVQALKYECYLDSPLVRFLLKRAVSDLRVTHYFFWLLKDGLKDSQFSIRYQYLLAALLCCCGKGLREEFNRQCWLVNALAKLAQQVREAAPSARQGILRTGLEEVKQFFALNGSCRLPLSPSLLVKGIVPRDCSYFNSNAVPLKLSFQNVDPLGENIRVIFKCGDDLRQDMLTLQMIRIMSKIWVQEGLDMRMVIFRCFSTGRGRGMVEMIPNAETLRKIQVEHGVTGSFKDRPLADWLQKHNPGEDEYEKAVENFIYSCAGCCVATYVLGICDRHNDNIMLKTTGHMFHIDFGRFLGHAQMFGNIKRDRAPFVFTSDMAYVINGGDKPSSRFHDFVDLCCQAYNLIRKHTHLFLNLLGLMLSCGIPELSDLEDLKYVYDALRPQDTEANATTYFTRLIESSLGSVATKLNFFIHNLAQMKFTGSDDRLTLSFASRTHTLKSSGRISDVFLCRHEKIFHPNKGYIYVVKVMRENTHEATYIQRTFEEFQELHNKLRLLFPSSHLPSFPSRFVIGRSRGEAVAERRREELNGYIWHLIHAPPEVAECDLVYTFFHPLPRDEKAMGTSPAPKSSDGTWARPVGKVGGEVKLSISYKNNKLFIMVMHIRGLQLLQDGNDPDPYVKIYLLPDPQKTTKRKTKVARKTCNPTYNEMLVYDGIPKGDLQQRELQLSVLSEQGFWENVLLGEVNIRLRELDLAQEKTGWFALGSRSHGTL

[33] = target: Maternal embryonic leucine zipper kinase (Homo sapiens) (UniProt Q14680); test: Inhibition of MELK at 3 uM
[34] = target: Sodium-dependent dopamine transporter (Homo sapiens) (UniProt Q01959); test: Inhibition of human DAT at 3 uM; in short: as §1
Sequence of Sodium-dependent dopamine transporter (Homo sapiens) (Q01959 whole entry): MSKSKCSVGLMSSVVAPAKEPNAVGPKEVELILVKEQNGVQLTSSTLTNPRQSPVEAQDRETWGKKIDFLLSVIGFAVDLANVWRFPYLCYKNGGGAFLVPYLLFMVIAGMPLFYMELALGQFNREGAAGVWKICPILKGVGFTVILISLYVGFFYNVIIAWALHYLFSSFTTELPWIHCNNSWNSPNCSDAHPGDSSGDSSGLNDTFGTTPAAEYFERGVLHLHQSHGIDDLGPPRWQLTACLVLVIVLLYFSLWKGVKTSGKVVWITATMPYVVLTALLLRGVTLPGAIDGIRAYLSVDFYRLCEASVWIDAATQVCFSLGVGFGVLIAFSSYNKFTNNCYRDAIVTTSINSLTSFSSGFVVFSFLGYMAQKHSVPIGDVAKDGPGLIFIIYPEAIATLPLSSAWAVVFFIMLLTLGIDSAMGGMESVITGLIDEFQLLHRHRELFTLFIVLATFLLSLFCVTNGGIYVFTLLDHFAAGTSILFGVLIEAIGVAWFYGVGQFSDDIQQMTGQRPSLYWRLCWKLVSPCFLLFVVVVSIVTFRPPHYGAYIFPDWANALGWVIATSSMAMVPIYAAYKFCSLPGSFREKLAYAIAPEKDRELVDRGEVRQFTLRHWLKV

[35] = target: Mitogen-activated protein kinase 10 (Homo sapiens) (UniProt P53779); test: Inhibition of JNK3 at 3 uM
[36] = target: ALK tyrosine kinase receptor (Homo sapiens) (UniProt Q9UM73); test: Inhibition of ALK at 3 uM
[37] = target: Leukocyte tyrosine kinase receptor (Homo sapiens) (UniProt P29376); test: Inhibition of LTK at 3 uM
[38] = target: Serine/threonine-protein kinase 32C (Homo sapiens) (UniProt Q86UX6); test: Inhibition of YANK3 at 3 uM
Sequence of Serine/threonine-protein kinase 32C (Homo sapiens) (Q86UX6 whole entry): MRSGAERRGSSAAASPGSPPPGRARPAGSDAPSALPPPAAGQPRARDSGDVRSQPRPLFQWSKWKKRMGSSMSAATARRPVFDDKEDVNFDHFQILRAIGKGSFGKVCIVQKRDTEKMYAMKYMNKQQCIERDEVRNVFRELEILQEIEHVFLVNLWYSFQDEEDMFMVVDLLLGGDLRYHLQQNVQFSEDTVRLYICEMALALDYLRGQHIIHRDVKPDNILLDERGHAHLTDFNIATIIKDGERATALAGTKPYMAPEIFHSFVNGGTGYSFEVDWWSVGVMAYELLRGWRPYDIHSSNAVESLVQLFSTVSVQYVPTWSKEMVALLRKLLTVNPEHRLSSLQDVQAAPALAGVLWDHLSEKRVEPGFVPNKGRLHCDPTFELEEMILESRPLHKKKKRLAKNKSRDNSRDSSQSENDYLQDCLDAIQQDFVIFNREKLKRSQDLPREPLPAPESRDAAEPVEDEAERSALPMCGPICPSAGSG

[39] = target: Cyclin-dependent kinase-like 2 (Homo sapiens) (UniProt Q92772); test: Inhibition of CDKL2 at 3 uM
[40] = target: Substance-P receptor (Homo sapiens) (UniProt P25103); test: Inhibition of human NK1 receptor at 3 uM; in short: as §1
[41] = target: Serine/threonine-protein kinase RIO3 (Homo sapiens) (UniProt O14730); test: Inhibition of RIOK3 at 3 uM
[42] = target: Serine/threonine-protein kinase SIK1 (Homo sapiens) (UniProt P57059); test: Inhibition of SNF1LK at 3 uM
[43] = target: Receptor-interacting serine/threonine-protein kinase 1 (Homo sapiens) (UniProt Q13546); test: Inhibition of RIPK1 at 3 uM

With CN(C)CCOc1cc(-c2cn[nH]c2)ccc1NC(=O)C1COc2ccccc2O1 (stereo not given) [SR-3677] the inhibition [1] was under 10%, the inhibition (Rattus norvegicus) was -4% and the inhibition [2] was under 10%. For the same molecule, the inhibition [3] was 5%, the inhibition [4] was under 10% and the inhibition [5] was -4%. It also gave an inhibition [6] of 88%, an inhibition [7] of under 10% and an inhibition [8] of under 10%. The inhibition [9] was 5%, the inhibition [10] was under 10% and the inhibition at 3 µM (hERG (KCNH2)) was 31%. It also gave an inhibition [11] of -2%, an inhibition [12] of under 10% and an inhibition [13] of 3%. It also gave an inhibition [14] of under 10%, an inhibition [15] of under 10% and an inhibition [16] of under 10%. It also gave an inhibition [17] of under 10%, an inhibition [18] of 43% and an inhibition [19] of under 10%. The inhibition [20] was under 10%, the inhibition [21] was under 10% and the inhibition [22] was under 10%. For the same molecule, the inhibition [23] was under 10%, the inhibition [24] was under 10% and the inhibition [25] was under 10%. The inhibition [26] was under 10%, the inhibition [27] was under 10% and the inhibition [28] was under 10%. It also gave an inhibition [29] of under 10%, an inhibition [30] of under 10% and an inhibition [31] of -2%. The inhibition [32] was under 10%, the inhibition [33] was under 10% and the inhibition [34] was 37%. The inhibition [35] was under 10%, the inhibition [36] was under 10% and the inhibition [37] was under 10%. The inhibition [38] was under 10%, the inhibition [39] was under 10% and the inhibition [40] was -6%. The inhibition [41] was under 10%, the inhibition [42] was under 10% and the inhibition [43] was under 10%.
